Calls of active or inactive are those of the source.
What was measured:
K562 [1] = experiment: Effect on PPP1R15A gene expression in human K562 cells assessed as change in mRNA transcript expression at 10 nM after 48 hrs by DNA microarray analysis relative to control; type: functional
In short: (§1)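 K562 CML cells (b3a2 Bcr-Abl) in standard ATCC-recommended culture, exposed once to 10 nM conjugate and harvested at 48 h. Untreated controls were also collected at 48 h. Transcripts were profiled on Human Gene 1.0 ST whole-genome oligonucleotide arrays, and each treated level was expressed relative to the untreated control, with a cutoff of at least twofold change.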

K562 [2] = experiment: Cell cycle arrest in human K562 cells assessed as increase in accumulation at S phase at 125 to 250 nM after 48 hrs propidium iodide staining-based FACS analysis; type: functional
In short: (§2)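 K562 cells, from ATCC and kept under ATCC-recommended conditions, were treated for 48 h and pelleted at 200g for 5 min. They were resuspended in PBS, fixed with prechilled 70% ethanol and stained with propidium iodide at 50 µg/mL. DNA content was read by flow cytometry to assign the G0–G1, S and G2–M fractions; sub-2C DNA content was taken as apoptosis.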

K562 [3] = experiment: Effect on LOC85391 gene expression in human K562 cells assessed as change in mRNA transcript expression at 10 nM after 48 hrs by DNA microarray analysis relative to control; type: functional; in short: as §1
K562 [4] = experiment: Effect on PSMB6 gene expression in human K562 cells assessed as change in mRNA transcript expression at 10 nM after 48 hrs by DNA microarray analysis relative to control; type: functional; in short: as §1
K562 [5] = experiment: Effect on STAG1 gene expression in human K562 cells assessed as change in mRNA transcript expression at 10 nM after 48 hrs by DNA microarray analysis relative to control; type: functional; in short: as §1
K562 [6] = experiment: Effect on EGR1 gene expression in human K562 cells assessed as change in mRNA transcript expression at 10 nM after 48 hrs by DNA microarray analysis relative to control; type: functional
In short: (§3)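 Transcripts were profiled on Affymetrix GeneChip Human Gene 1.0 ST arrays in K562 cells treated at 10 nM. Treated cells were collected at 6, 12, 24 and 48 h; untreated controls were collected at 48 h. Transcripts changed at least twofold versus control were scored.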

K562 [7] = experiment: Effect on TMEM126A gene expression in human K562 cells assessed as change in mRNA transcript expression at 10 nM after 48 hrs by DNA microarray analysis relative to control; type: functional
In short: (§4)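 K562 CML cells (b3a2 Bcr-Abl) kept under standard culture conditions were exposed to 10 nM conjugate and harvested at 6, 12, 24 and 48 h. Untreated controls were harvested at 48 h. Whole-transcript oligonucleotide microarray profiling was done, and changes of at least twofold versus control were scored.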

K562 [8] = experiment: Effect on MRPS28 gene expression in human K562 cells assessed as change in mRNA transcript expression at 10 nM after 48 hrs by DNA microarray analysis relative to control; type: functional; in short: as §1
K562 [9] = experiment: Effect on HIST2H2AA gene expression in human K562 cells assessed as change in mRNA transcript expression at 10 nM after 48 hrs by DNA microarray analysis relative to control; type: functional; in short: as §1
K562 [10] = experiment: Cell cycle arrest in human K562 cells assessed as decrease in accumulation at G1 phase at 125 to 250 nM after 48 hrs propidium iodide staining-based FACS analysis; type: functional; in short: as §2
[11] = tested on: histone H4c gene fragment DNA (human); experiment: Binding affinity to 5'-ACGCCA-3' sequence of 223 bp human histone H4c gene fragment DNA assessed as DNA alkylating activity at 5 to 100 nM after 15 hrs by PAGE
K562 [12] = experiment: Effect on C0MMD1 gene expression in human K562 cells assessed as change in mRNA transcript expression at 10 nM after 48 hrs by DNA microarray analysis relative to control; type: functional; in short: as §3
K562 [13] = experiment: Effect on HIST1H4K gene expression in human K562 cells assessed as down-regulation of mRNA transcript expression at 10 nM after 48 hrs by DNA microarray analysis relative to control; type: functional; in short: as §1
K562 [14] = experiment: Effect on SLC4A1 gene expression in human K562 cells assessed as change in mRNA transcript expression at 10 nM after 48 hrs by DNA microarray analysis relative to control; type: functional; in short: as §1
K562 [15] = experiment: Effect on HIST1H2BH gene expression in human K562 cells assessed as change in mRNA transcript expression at 10 nM after 48 hrs by DNA microarray analysis relative to control; type: functional; in short: as §3
K562 [16] = experiment: Effect on FLJ21767 gene expression in human K562 cells assessed as change in mRNA transcript expression at 10 nM after 48 hrs by DNA microarray analysis relative to control; type: functional; in short: as §3
K562 [17] = experiment: Effect on HIST1H2B gene expression in human K562 cells assessed as change in mRNA transcript expression at 10 nM after 48 hrs by DNA microarray analysis relative to control; type: functional; in short: as §3
K562 [18] = experiment: Cytotoxicity against human K562 cells by MTS assay; type: functional, cell-based
In short: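 Proliferation of K562 cells (ATCC, standard culture) was read as mitochondrial conversion of the MTS tetrazolium to formazan, using the CellTiter 96 Aqueous One reagent. EC50 was derived from these readings.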

K562 [19] = experiment: Effect on HIST1H4B gene expression in human K562 cells assessed as down-regulation of mRNA transcript expression at 10 nM after 48 hrs by DNA microarray analysis relative to control; type: functional; in short: as §3
K562 [20] = experiment: Effect on TCN1 gene expression in human K562 cells assessed as change in mRNA transcript expression at 10 nM after 48 hrs by DNA microarray analysis relative to control; type: functional; in short: as §1
K562 [21] = experiment: Effect on HIST1H4D gene expression in human K562 cells assessed as down-regulation of mRNA transcript expression at 10 nM after 48 hrs by DNA microarray analysis relative to control; type: functional; in short: as §3
K562 [22] = experiment: Effect on S100A4 gene expression in human K562 cells assessed as change in mRNA transcript expression at 10 nM after 48 hrs by DNA microarray analysis relative to control; type: functional; in short: as §1
K562 [23] = experiment: Effect on SNORD80 gene expression in human K562 cells assessed as change in mRNA transcript expression at 10 nM after 48 hrs by DNA microarray analysis relative to control; type: functional; in short: as §1
K562 [24] = experiment: Effect on HIST2H2B gene expression in human K562 cells assessed as change in mRNA transcript expression at 10 nM after 48 hrs by DNA microarray analysis relative to control; type: functional; in short: as §1
K562 [25] = experiment: Effect on TPK1 gene expression in human K562 cells assessed as change in mRNA transcript expression at 10 nM after 48 hrs by DNA microarray analysis relative to control; type: functional; in short: as §4
K562 [26] = experiment: Effect on C3 gene expression in human K562 cells assessed as change in mRNA transcript expression at 10 nM after 48 hrs by DNA microarray analysis relative to control; type: functional; in short: as §3
K562 [27] = experiment: Effect on LOC85389 gene expression in human K562 cells assessed as change in mRNA transcript expression at 10 nM after 48 hrs by DNA microarray analysis relative to control; type: functional; in short: as §1

`CC(=O)Nc1cn(C)c(C(=O)Nc2cn(C)c(C(=O)NCCC(=O)Nc3cn(C)c(C(=O)NCCCC(=O)Nc4cc(C(=O)Nc5cn(C)c(C(=O)Nc6ccc7[nH]c(C(=O)N8CC(CCl)c9c8cc(O)c8ccccc98)cc7c6)n5)n(C)c4)n3)n2)n1` (configuration not stated) was tested, and the “fold change (FC)” value (K562 [1]) was “>=2”, the Activity (K562 [2]) was “Active” and the “fold change (FC)” value (K562 [3]) was “>=2”. The “fold change (FC)” value (K562 [4]) was “>=2”, the “fold change (FC)” value (K562 [5]) was “>=2” and the “fold change (FC)” value (K562 [6]) was “>=2”. The “fold change (FC)” value (K562 [7]) was “>=2”, the “fold change (FC)” value (K562 [8]) was “>=2” and the “fold change (FC)” value (K562 [9]) was “>=2”. For the same compound, the Activity (K562 [10]) was “Active”, the Activity [11] was “Active” and the “fold change (FC)” value (K562 [12]) was “>=2”. For the same compound, the “fold change (FC)” value (K562 [13]) was 2.71, the “fold change (FC)” value (K562 [14]) was “>=2” and the “fold change (FC)” value (K562 [15]) was “>=2”. For the same compound, the “fold change (FC)” value (K562 [16]) was “>=2”, the “fold change (FC)” value (K562 [17]) was “>=2” and the EC50 (K562 [18]) was 0.097 µM. The “fold change (FC)” value (K562 [19]) was 3.91, the “fold change (FC)” value (K562 [20]) was “>=2” and the “fold change (FC)” value (K562 [21]) was 2.43. The “fold change (FC)” value (K562 [22]) was “>=2”, the “fold change (FC)” value (K562 [23]) was “>=2” and the “fold change (FC)” value (K562 [24]) was “>=2”. The “fold change (FC)” value (K562 [25]) was “>=2”, the “fold change (FC)” value (K562 [26]) was “>=2” and the “fold change (FC)” value (K562 [27]) was “>=2”.
